Laboratory results reported in ChEMBL document CHEMBL1151758, “Synthesis of polyfluoro ketones for selective inhibition of human phospholipase A2 enzymes” (J Med Chem, 2008).

Columns and labels:
[1] = target: T1, Cytosolic phospholipase A2 (Homo sapiens) (UniProt P47712); assay: Inhibition of human group 4A cPLA2 at 0.091 mol fraction by mixed micelle-based assay
T1 sequence (whole entry): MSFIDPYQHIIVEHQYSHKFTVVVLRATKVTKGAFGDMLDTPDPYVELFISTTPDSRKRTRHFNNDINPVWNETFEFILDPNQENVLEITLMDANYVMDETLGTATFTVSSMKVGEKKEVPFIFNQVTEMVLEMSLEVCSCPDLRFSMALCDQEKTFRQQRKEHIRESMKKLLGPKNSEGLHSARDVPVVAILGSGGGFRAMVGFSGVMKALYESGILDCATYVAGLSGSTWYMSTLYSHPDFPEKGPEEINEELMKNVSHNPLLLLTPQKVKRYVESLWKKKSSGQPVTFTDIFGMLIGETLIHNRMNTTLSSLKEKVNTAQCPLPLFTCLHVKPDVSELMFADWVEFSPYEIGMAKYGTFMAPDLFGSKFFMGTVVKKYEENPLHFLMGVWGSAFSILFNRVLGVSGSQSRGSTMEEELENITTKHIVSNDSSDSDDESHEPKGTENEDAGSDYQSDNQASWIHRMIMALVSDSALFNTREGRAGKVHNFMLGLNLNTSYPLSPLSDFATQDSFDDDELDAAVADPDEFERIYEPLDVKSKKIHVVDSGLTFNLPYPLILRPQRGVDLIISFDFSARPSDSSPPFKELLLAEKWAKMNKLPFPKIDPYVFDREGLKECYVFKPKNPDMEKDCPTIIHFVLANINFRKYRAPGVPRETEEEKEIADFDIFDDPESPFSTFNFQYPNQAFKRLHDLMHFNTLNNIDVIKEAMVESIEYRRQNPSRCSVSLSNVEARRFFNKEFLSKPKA
Method in brief: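 Modified Dole assay, radiolabel release. Buffer: 100 mM HEPES pH 7.5, 90 μM CaCl2, 2 mM DTT, 0.1 mg/ml BSA. Percent inhibition measured with inhibitor at 0.091 mole fraction of the total substrate interface.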

[2] = target: T2, 85/88 kDa calcium-independent phospholipase A2 (Homo sapiens) (UniProt O60733); assay: Inhibition of human group 6A iPLA2 at 0.091 mol fraction by mixed micelle-based assay
T2 sequence (whole entry): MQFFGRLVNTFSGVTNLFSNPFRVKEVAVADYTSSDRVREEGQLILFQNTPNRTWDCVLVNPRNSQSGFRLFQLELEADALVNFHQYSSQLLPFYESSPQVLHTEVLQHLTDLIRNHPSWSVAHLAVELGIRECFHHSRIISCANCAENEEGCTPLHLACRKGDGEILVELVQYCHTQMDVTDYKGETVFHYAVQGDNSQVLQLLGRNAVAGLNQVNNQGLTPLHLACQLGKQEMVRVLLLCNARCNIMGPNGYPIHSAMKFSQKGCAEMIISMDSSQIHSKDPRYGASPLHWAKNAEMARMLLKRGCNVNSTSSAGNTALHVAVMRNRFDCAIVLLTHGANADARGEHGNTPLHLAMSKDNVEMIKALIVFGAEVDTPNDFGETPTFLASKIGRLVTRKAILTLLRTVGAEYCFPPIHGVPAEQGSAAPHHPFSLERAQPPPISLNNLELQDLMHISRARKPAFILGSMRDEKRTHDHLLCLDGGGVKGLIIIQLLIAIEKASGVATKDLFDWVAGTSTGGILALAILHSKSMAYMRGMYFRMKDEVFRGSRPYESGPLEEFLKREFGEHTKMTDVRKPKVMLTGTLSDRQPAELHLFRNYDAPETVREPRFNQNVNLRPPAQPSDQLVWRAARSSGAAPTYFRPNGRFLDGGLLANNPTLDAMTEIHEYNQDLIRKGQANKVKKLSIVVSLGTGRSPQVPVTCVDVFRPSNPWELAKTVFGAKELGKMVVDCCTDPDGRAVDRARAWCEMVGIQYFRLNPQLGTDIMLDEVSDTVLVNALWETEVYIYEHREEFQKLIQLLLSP
Method in brief: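 Modified Dole assay. Buffer: 200 mM HEPES pH 7.0, 1 mM ATP, 2 mM DTT, 0.1 mg/ml BSA. Percent inhibition read with inhibitor at 0.091 mole fraction of the total substrate interface.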

[3] = target: T3, Phospholipase A2 group V (Homo sapiens) (UniProt P39877); assay: Inhibition of human group 5 sPLA2 at 0.091 mol fraction by mixed micelle-based assay
T3 sequence (whole entry): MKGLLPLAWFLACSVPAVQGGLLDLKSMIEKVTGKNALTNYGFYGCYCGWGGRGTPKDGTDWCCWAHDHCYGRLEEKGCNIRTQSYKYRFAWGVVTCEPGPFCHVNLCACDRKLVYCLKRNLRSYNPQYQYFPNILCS
Method in brief: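 Modified Dole assay. Inhibitor present at 0.091 mole fraction of the total substrate interface; percent inhibition recorded.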

[4] = target: T2, 85/88 kDa calcium-independent phospholipase A2 (Homo sapiens); assay: Inhibition of human group 6A iPLA2 by mixed micelle-based assay
Method in brief: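 Modified Dole assay. Buffer: 200 mM HEPES pH 7.0, 1 mM ATP, 2 mM DTT, 0.1 mg/ml BSA. XI(50) is the inhibitor mole fraction in the total interface causing 50% inhibition. It was estimated for compounds exceeding 90% inhibition at 0.091 mole fraction.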

[5] = target: T1, Cytosolic phospholipase A2 (Homo sapiens); assay: Inhibition of human group 4A cPLA2 by mixed micelle-based assay
Method in brief: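 Buffer: 100 mM HEPES pH 7.5, 90 μM CaCl2, 2 mM DTT, 0.1 mg/ml BSA. XI(50) is the inhibitor mole fraction in the total substrate interface that gives 50% inhibition. It was estimated for compounds giving >90% inhibition at 0.091 mole fraction.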

[6] = target: T3, Phospholipase A2 group V (Homo sapiens); assay: Inhibition of human group 5 sPLA2 by mixed micelle-based assay
Method in brief: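 Modified Dole assay. XI(50) is the inhibitor mole fraction of the total interface that halves activity. It was estimated only where inhibition at 0.091 mole fraction exceeded 90%.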

SMILES	inhibition [1]	inhibition [2]	inhibition [3]	XI50 [4]	XI50 [5]	XI50 [6]
O=C(CCCCCCc1ccccc1)C(F)(F)C(F)(F)F	65%	98%	75%	0.0065		
O=C(CCCCc1ccccc1)C(F)(F)F	38%	96%	< 25%	0.0096		
CCCCCCCCCCOc1ccc(CCC(=O)C(F)(F)F)cc1	96%	94%	80%	0.0208	0.0156	
CCCCCCOc1ccc(CCC(=O)C(F)(F)F)cc1	91%	85%	82%	0.0328	0.0199	
O=C(CCc1ccc(OCc2ccccc2)cc1)C(F)(F)F	88%	71%	49%			
CCCCCCOc1ccc(CCCCC(=O)C(F)(F)F)cc1	92%	91%	86%	0.0169	0.0098	
CCCCCCCCCCCCCCC(F)C(=O)C(F)(F)F (stereo not drawn)	94%	93%	86%	0.0011	0.0167	0.0236
OC(O)(C(F)(F)F)C(F)(F)CCCc1ccccc1	27%	49%	59%			
O=C(CCCCCCc1ccccc1)C(F)(F)F	68%	99%	53%	0.0018		
O=C(CCCCCc1ccccc1)C(F)(F)F	62%	96%	48%	0.0025		
O=C(CCCCCc1ccccc1)C(F)(F)C(F)(F)F	56%	98%	46%	0.0065		
O=C(CCCCc1ccccc1)C(F)(F)C(F)(F)F	< 25%	98%	28%	0.0073		
CCCCCCCCCCCCCCCC(=O)C(F)(F)F	96%	92%	79%	0.0195	0.0223	
CCCCCCOc1ccc(CCC(=O)C(F)(F)C(F)(F)F)cc1	73%	95%	86%	0.0075		
CCCCCCCCCCOc1ccc(CCCCC(=O)C(F)(F)F)cc1	95%	94%	84%	0.0166	0.0116	
CCCCCCCCCCCCCCCC(=O)C(F)(F)C(F)(F)F	< 25%	50%	43%			
